# Assay outcomes: PubChem, several laboratories
# An excerpt weighted towards active compounds, which were near 2.6% of everything screened.
# NR2E3 ag-1: NR2E3 agonists in two-hybrid cells, primary screen, cell-based, luminescence, CHO-S, Gal4-NCOR/VP16-NR2E3. Photoreceptor-specific nuclear receptor (Homo sapiens), Q9Y5X4. luciferase. inhibition of corepressor binding, % at 3.98 µM. 360,000 compounds, 0.35% hits. AID 602229, 2012;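 active = inhibition above the mean of all tested compounds plus 3 SD, cut at about 70% in these data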;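 also: 0% = DMSO with NR2E3 transfected cells and 100% = cells lacking NR2E3 construct; higher means lower luciferase signal from less NR2E3 corepressor binding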
# Target sequence (Q9Y5X4 whole entry, looked up, the tested form may be a part): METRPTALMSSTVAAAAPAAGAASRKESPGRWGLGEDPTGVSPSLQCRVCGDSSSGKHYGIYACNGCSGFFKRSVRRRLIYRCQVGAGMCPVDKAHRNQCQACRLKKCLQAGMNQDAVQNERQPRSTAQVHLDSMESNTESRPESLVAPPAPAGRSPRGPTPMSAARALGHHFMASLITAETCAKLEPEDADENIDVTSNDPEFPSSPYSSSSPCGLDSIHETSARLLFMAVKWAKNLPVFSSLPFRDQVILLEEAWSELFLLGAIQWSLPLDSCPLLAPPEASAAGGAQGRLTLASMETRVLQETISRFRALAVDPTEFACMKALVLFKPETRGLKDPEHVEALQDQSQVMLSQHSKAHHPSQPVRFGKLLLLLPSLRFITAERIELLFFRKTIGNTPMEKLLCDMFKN
# PG9 Ab binder: binders of HIV-1 gp120 antibody PG9, primary screen, biochemical, TR-FRET; HIV-1 gp120 / PG9 antibody interaction; TR-FRET gp120-PG9 antibody binding; inhibition, % at 6.7 µM; 360,000 compounds, 0.43% hits; AID 624416, 2012; in the data active = inhibition above about 8.5%
# Rev-erbA mod: modulators of Rev-erb alpha DNA binding, primary screen, biochemical, FITC-DNA, fluorescence polarization, uHTS. Nuclear receptor subfamily 1 group D member 1 (Homo sapiens), P20393. Rev-erbα–FITC-DNA binding, 90 min. activity, % at 10 µM. 370,000 compounds, 0.79% hits. AID 1259318, 2017;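 active = activity above about 14%, limit read from the data; passing the limit was not always enough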;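 also: 0% = DMSO wells with 35 nM protein and 100% = DMSO wells with 750 nM protein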
# rCAG binder: binders of r(CAG) RNA repeats, primary screen, biochemical, fluorescence | r(CAG) RNA repeat, TO-PRO-1 dye displacement fluorescence | inhibition, % at 3 µM | 370,000 compounds, 1.3% hits | AID 651821, 2012;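 active = inhibition above the plate cutoff, the mean of all test compounds on that plate plus 3 SD, cut at about 35% in these data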;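 also: 0% = DMSO alone and 100% = 100 µM mitoxantrone as full dye displacement; higher means more dye released from RNA so lower well fluorescence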
# NR2E3 ag-2: inhibitors of NR2E3-RetCOR corepressor binding, primary screen, NR2E3 agonist project, biochemical, TR-FRET, GST-NR2E3, biotin-RetCOR; Photoreceptor-specific nuclear receptor (Homo sapiens), Q9Y5X4; 1536-well; inhibition of corepressor binding, % at 4.78 µM; 320,000 compounds, 0.12% hits;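 active = percent inhibition above the cutoff of mean plus 3 SD of all tested compounds, set per screening campaign, cut at about 20% in these data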;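 also: 0% = DMSO wells and 100% = biotin wells as full block of FRET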
#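 System: GST-tagged NR2E3 plus biotinylated RetCOR corepressor; Amount: 1.35 nM GST-tagged NR2E3 final; Dosing: single nominal compound dose of 4.8 µM; Schedule: 5 h incubation at 4 °C; Technique: TR-FRET with europium anti-GST and streptavidin-D2, 340 nm excitation; Controls: biotin wells as high control, 0.6% DMSO wells as low control.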
# An asterisk follows results filed as active; x = no result given.
SMILES,NR2E3 ag-1,PG9 Ab binder,Rev-erbA mod,rCAG binder,NR2E3 ag-2
COC(=O)[C@H](Cc1ccccc1)NC(=O)/C=C/[C@H]1O[C@@H](n2cc(C)c(=O)[nH]c2=O)C[C@@H]1O,-0.2,0.1,-4.7,3.3,x
O=C(O)C1Nc2c(O)cccc2C2C=CCC12 (stereo not given),2.5,-3.0,-42.2,82.5*,12.5
O=C(Nc1ccc(S(=O)(=O)N2CCOCC2)cc1)c1ccc(CN2CCc3ccccc3C2)cc1,x,x,x,x,-1.7
COc1ccc(-c2cccc(C3CC=CC4C3C(=O)N(Cc3ccccc3)C4c3ccc4ccccc4c3)c2)cc1 (stereo not given),0.8,3.0,-0.8,11.3,3.8
CC(C)(C)NNC(=S)Nc1ccc(S(=O)(=O)N2CCOCC2)cc1,-13.8,-2.2,5.6,-4.4,4.8
CN1c2ccccc2C(O)=C(C(=S)Nc2ccc(Cl)cc2)S1(=O)=O,37.3,-1.6,-1.5,68.5*,-1.3
Cc1nc2ccccc2c2oc(C(=O)NCC3COc4ccccc4O3)cc12 (stereo not given),78.8*,-0.1,-0.5,4.8,1.2
COc1ccc(NC(=O)C(C)N2c3cccc4cccc(c34)S2(=O)=O)cc1 (stereo not given),20.1,-2.7,1.8,-0.9,1.8
O=C(Nc1nnc(-c2ccc3c(c2)CCCC3)o1)c1ccc(Cl)cc1Cl,-26.8,-2.3,-8.3,56.6*,2.3
CCCCC1=CC2=C(c3ccco3)C(=O)C(C)(OC(=O)c3ccc(OC)cc3)C(=O)C2=CN1CCOC (stereo not given),1.4,0.9,-4.0,2.5,0.1
COc1ccc(C(=O)N/N=C/c2ccc(OC)c(COc3ccccc3)c2)cc1,-31.8,-2.2,-1.3,-0.7,-1.4
COc1cccc(/C=N/c2sc(Cc3ccccc3)c(C)c2C(N)=O)c1O,-53.4,-1.0,1.1,37.1*,7.2
Cn1ccc2cc(S(=O)(=O)N3CCN(S(=O)(=O)c4c(F)cccc4F)CC3)ccc21,x,x,1.5,x,x
Cc1c(CCC(=O)O)c(=O)oc2cc3occ(-c4ccc(Cl)cc4)c3cc12,-7.7,-3.4,-6.3,59.4*,-2.2
COc1ccc(CNC(=O)c2cc3c(C)nc4ccccc4c3o2)c(OC)c1,98.9*,x,x,x,0.3
Cc1cccc(Nc2nc(-c3c(C)nc4ccccn34)cs2)c1,78.1*,0.7,-5.7,4.2,0.1
COc1ccc(-c2nnc(Nc3nc4c(OC)cccc4s3)o2)c(OC)c1,54.1,1.5,-5.5,51.1*,3.3
Cc1cccc(C(=O)Nc2sc(-c3ccccc3)cc2C(=O)O)c1,-154.1,0.4,4.1,93.8*,1.8
Cc1cc(/C=C2/SC(=S)N(c3cccc(C(F)(F)F)c3)C2=O)c(C)n1-c1cccnc1,88.4*,x,x,x,-2.4
C=CCc1cccc2cc(C(=O)Nc3ccccc3C(=O)O)c(=O)oc12,-35.6,-0.1,0.0,37.6*,x
Cc1cc2nc(-c3cccc(Cl)c3)c(Cc3cccc(Cl)c3)n2c(C)c1Br,-11.3,-1.4,4.5,34.5*,x
CCOC(=O)C1=C(Nc2ccc(Br)cc2)C(=O)N(CC)C1,x,-0.7,-0.9,-1.6,x
Cc1ncc2c(n1)-c1cc(F)ccc1SC2,-3.1,1.4,0.1,1.5,2.6
O=C(COC(=O)c1cncc(Br)c1)NC12CC3CC(CC(C3)C1)C2,-13.4,1.1,1.4,2.1,x
COc1ccc(C(=O)OCC(=O)c2cc(OC)ccc2OC)c(OC)c1,-5.6,2.7,1.3,-2.7,2.6
SMILES,NR2E3 ag-1,PG9 Ab binder,Rev-erbA mod,rCAG binder,NR2E3 ag-2
COc1ccc(/C=C\C(=O)O[C@@H]2C(O)C(O[C@@H]3OC(C)[C@H](O[C@@H]4OCC(O[C@H]5O[C@H](CO)[C@@H](O)C(O)C5O)C(O)C4O)C(O)C3O)[C@H](OC(=O)[C@]34CCC(C)(C)C[C@@H]3C3=CCC5[C@@]6(C)CC(O)C(O[C@@H]7OC(CO)C(O)[C@H](O)[C@H]7O)[C@@](C)(C(=O)O)C6CC[C@@]5(C)[C@]3(CO)CC4)O[C@H]2C)cc1 (stereo not given in full),96.5*,x,x,x,x
COc1ccc(CS(=O)(=O)/C(Cl)=C(/Cl)C(=O)Nc2ccc(OC)nc2)cc1,73.7*,x,x,x,-3.3
COc1ccc(CC(=O)N(CCC2=CCCCC2)c2c(N)n(Cc3ccccc3)c(=O)[nH]c2=O)cc1OC,-10.2,0.0,-6.5,-5.3,3.3
C=CCCC1CN(Cc2ccc(OC)cc2)S(=O)(=O)c2c(F)cccc2O1 (stereo not given),x,0.2,4.4,0.0,x
CCC(C)N(C(C)CC)S(=O)(=O)c1ccc2[nH]c(=O)oc2c1 (stereo not given),x,x,2.1,21.2,x
Cc1ccc(-c2nc3c(Cl)cc(C(F)(F)F)cn3c2Cc2ccsc2)cc1,-15.4,-0.6,-0.5,55.1*,x
CCc1ccccc1NC(=O)c1cccc(NC(=O)/C=C/c2ccco2)c1,-23.2,-2.1,3.4,9.7,0.1
O=C1Nc2ccccc2C1=Nc1ccc(S(=O)(=O)Nc2nccs2)cc1,14.4,-1.2,0.6,48.2*,-1.4
COC(=O)c1c(C)oc2ccc(N(C(=O)c3ccncc3)S(=O)(=O)c3ccccc3)cc12,70.5*,-2.5,3.5,3.9,-1.4
CC1(C(=O)NS(=O)(=O)c2ccc(F)cc2F)CCN1C(=O)C1(c2ccc(Cl)cc2)CCC1 (stereo not given),-27.2,-0.6,-1.0,32.5,x
O=c1c2c3nc4ccccc4nc3n(Cc3ccccc3)c2ncn1Cc1ccco1,-21.5,1.3,-10.4,37.4*,x
O=C(CCN1C(=O)/C(=C/c2ccc3c(c2)OCO3)SC1=S)Nc1ccccc1,-0.1,1.3,2.1,7.2,-0.8
Cn1cc([C@]2(O)C(=O)Nc3cccc(Cl)c32)c2ccccc21,x,-3.5,4.4,1.1,x
Cc1noc(NS(=O)(=O)c2ccc(NC(=O)c3ccc(F)cc3)cc2)c1C,-16.3,-2.1,3.2,7.6,x
Cc1ccc(Cc2c(-c3cccc(Cl)c3)nc3ccc(Br)cn23)cc1,7.7,2.5,-2.8,43.9*,x
COC(=O)c1cc(NS(=O)(=O)c2ccc(N3CCCCC3)c([N+](=O)[O-])c2)cc(C(=O)OC)c1,5.1,-0.2,3.3,69.1*,0.8
Cn1nc(C(F)(F)F)c(/C=N/OC(=O)c2ccccc2Cl)c1SCc1ccccc1Cl,72.8*,-0.3,3.4,7.0,-1.3
CCOc1ccc(/C(O)=C2/C(=O)C(=O)N(CCOCCO)C2c2cccnc2)cc1 (stereo not given),2.5,9.0*,-5.1,0.0,13.7
O=C1CC(=O)N(CCNc2ncc(C(F)(F)F)cc2Cl)C(=O)N1,-13.9,0.1,0.0,51.4*,3.6
